The values below come from ChEMBL document CHEMBL3576845, “Discovery of Novel Multiacting Topoisomerase I/II and Histone Deacetylase Inhibitors” (ACS Med Chem Lett, 2015).

Activity calls are given as the source filed them. No cut-off for these calls is given here. Some results are limits rather than exact numbers.

Assay [1] in a line: Cytotoxicity against HLF assessed as growth inhibition after 72 hrs by MTT assay. The class given is functional. The conditions noted are these: Homo sapiens.
The subject of assay [2] is HCT-116. The assay is described as follows: Cytotoxicity against human HCT116 cells assessed as growth inhibition after 72 hrs by MTT assay. The class given is functional, cell-based. The note with it: HCT-116, 72 h.
The test system of another assay is MDA-MB-231. The assay can be described thus: Cytotoxicity against human MDA-MB-231 cells assessed as growth inhibition after 72 hrs by MTT assay. The format is functional, cell-based. The conditions noted are these: MDA-MB-231, 72 h.
Assay [3] deals with T1, DNA topoisomerase 1 (Homo sapiens) (UniProt P11387).
T1 sequence (whole entry): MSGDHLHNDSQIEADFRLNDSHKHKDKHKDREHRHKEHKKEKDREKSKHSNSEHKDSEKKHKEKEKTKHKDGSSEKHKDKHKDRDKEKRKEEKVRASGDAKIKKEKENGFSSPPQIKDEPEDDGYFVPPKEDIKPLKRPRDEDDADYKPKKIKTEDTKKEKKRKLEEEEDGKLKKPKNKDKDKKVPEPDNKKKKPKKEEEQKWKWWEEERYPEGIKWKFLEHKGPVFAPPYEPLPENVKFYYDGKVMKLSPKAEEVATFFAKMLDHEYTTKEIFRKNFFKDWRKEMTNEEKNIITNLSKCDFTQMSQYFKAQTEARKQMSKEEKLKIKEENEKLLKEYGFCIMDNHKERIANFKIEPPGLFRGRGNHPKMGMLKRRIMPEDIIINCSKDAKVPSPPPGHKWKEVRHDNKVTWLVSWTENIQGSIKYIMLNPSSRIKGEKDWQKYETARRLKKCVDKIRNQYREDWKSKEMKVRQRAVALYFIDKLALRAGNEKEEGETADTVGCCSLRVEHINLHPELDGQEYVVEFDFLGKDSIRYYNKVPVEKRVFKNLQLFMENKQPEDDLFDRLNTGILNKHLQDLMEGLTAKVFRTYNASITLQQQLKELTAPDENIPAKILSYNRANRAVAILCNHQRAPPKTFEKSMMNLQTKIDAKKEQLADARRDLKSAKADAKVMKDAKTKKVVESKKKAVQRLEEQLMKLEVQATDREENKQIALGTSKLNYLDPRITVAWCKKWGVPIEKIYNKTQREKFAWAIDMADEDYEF
The assay can be described thus: Inhibition of topoisomerase1 (unknown origin)-mediated pBR322 DNA relaxation at 50 uM after 15 mins by agarose gel electrophoresis. An outline of the steps:
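Relaxation of supercoiled pBR322 plasmid by purified Top1 with compound at 50 μM; camptothecin 50 μM as reference; DNA-only and DNA + enzyme lanes as controls; gel read-out; repeated 3 times.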

Assay [4] addresses DNA topoisomerase 2-alpha (Homo sapiens) (UniProt P11388). The assay can be described thus: Inhibition of topoisomerase-2alpha (unknown origin)-mediated pBR322 DNA relaxation at 50 uM after 30 mins by agarose gel electrophoresis. In short, it runs like this: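 Purified Top2α relaxation of supercoiled pBR322 plasmid with compound at 50 μM; etoposide 50 μM as reference; DNA-only and DNA + enzyme lanes as controls; gel read-out; repeated 3 times.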

The next assay deals with Histone deacetylase 1 (Homo sapiens, UniProt Q13547). The assay is described as follows: Inhibition of recombinant full length human HDAC1 (1 to 482) expressed in baculovirus infected insect Sf9 cells using fluorogenic HDAC substrate 3 after 30 mins by fluorescence assay.
Sequence of Histone deacetylase 1 (Q13547 whole entry): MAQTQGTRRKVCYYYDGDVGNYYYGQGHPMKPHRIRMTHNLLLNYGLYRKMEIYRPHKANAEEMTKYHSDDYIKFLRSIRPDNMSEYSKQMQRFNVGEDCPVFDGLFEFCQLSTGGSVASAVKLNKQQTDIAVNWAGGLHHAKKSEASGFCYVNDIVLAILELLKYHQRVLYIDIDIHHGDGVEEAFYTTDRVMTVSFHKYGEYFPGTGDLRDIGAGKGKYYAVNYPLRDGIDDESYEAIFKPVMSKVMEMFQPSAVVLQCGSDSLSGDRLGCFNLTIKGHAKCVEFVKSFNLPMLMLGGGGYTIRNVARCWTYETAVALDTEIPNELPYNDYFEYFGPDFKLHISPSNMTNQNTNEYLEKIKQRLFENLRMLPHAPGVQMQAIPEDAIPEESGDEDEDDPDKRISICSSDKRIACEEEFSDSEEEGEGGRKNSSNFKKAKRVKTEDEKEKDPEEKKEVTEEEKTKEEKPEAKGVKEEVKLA
Assay [5] has as its system HCT-116. The assay is described as follows: Induction of apoptosis in human HCT116 cells at 5 uM after 24 hrs by annexin V-FITC/propidium iodide staining-based flow cytometric analysis relative to control. The format is functional.
Assay [6] has as its system HCT-116. The assay can be described thus: Induction of apoptosis in human HCT116 cells at 5 uM after 48 hrs by annexin V-FITC/propidium iodide staining-based flow cytometric analysis relative to control. The class given is functional.
Assay [7] relates to HCT-116. The assay is described as follows: Induction of apoptosis in human HCT116 cells assessed as early apoptotic cells at 5 uM after 24 hrs by annexin V-FITC/propidium iodide staining-based flow cytometric analysis (reference value: 2.27%). The format is functional.
Assay [8] concerns HCT-116. The assay can be described thus: Induction of apoptosis in human HCT116 cells assessed as late apoptotic cells at 5 uM after 24 hrs by annexin V-FITC/propidium iodide staining-based flow cytometric analysis (reference value: 1.05%). The class given is functional.
The subject of assay [9] is HCT-116. The assay can be described thus: Induction of apoptosis in human HCT116 cells assessed as necrotic cells at 5 uM after 24 hrs by annexin V-FITC/propidium iodide staining-based flow cytometric analysis (reference value: 8%). The class given is functional.
For assay [10], the system named is HCT-116. The assay can be described thus: Induction of apoptosis in human HCT116 cells assessed as early apoptotic cells at 5 uM after 48 hrs by annexin V-FITC/propidium iodide staining-based flow cytometric analysis (reference value: 2.76%). The format is functional.
The test system of assay [11] is HCT-116. The assay is described as follows: Induction of apoptosis in human HCT116 cells assessed as late apoptotic cells at 5 uM after 48 hrs by annexin V-FITC/propidium iodide staining-based flow cytometric analysis (reference value: 3.03%). The format is functional.
Assay [12] concerns HCT-116. The assay can be described thus: Induction of apoptosis in human HCT116 cells assessed as necrotic cells at 5 uM after 48 hrs by annexin V-FITC/propidium iodide staining-based flow cytometric analysis (reference value: 5.25%). The format is functional.

Sequence of DNA topoisomerase 2-alpha (Homo sapiens) (P11388 whole entry): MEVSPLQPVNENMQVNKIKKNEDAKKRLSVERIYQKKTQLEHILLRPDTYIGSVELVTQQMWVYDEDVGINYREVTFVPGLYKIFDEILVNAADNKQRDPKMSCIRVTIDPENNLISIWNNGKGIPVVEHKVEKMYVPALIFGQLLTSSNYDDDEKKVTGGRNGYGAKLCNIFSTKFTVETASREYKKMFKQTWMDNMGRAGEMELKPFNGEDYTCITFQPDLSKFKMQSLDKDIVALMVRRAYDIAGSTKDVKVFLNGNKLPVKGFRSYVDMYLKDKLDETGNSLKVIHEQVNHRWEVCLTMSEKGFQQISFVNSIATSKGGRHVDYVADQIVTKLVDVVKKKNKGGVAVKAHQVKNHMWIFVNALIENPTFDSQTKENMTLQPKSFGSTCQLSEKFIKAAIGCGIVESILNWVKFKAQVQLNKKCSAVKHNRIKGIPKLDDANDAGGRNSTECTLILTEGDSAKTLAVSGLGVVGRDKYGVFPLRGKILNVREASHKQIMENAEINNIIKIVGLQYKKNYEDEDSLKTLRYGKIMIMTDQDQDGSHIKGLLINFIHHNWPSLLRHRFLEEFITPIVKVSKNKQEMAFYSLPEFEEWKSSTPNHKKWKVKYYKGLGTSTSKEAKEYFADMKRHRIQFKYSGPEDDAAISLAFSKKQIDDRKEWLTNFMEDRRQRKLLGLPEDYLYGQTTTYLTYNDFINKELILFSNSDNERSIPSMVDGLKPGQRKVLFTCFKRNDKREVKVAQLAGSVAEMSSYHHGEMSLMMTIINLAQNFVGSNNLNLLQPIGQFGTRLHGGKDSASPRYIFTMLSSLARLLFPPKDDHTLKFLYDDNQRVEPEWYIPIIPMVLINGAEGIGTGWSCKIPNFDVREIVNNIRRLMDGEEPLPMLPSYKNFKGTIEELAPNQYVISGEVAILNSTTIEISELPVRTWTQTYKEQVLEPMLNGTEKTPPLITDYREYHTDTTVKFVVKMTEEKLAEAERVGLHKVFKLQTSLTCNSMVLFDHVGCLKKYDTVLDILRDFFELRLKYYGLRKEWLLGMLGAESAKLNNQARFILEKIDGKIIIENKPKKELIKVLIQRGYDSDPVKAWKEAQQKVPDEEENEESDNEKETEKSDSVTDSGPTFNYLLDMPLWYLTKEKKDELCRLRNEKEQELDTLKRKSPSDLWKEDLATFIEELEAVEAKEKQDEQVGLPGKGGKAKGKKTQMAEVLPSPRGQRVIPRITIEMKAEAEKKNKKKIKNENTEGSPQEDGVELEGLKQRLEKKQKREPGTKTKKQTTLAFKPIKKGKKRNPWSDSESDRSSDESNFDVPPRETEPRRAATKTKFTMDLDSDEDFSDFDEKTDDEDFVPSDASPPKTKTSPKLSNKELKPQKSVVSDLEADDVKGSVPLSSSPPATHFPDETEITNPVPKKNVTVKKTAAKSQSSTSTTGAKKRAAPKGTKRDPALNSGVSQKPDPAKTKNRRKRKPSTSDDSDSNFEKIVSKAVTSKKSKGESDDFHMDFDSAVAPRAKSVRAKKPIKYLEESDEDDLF

For the molecule `CN1c2ccc(NCc3ccc(-c4noc(CCCC(=O)NO)n4)cc3)cc2C(=O)N2CCc3c([nH]c4ccc(O)cc34)C21` (configuration not stated), the IC50 in assay [1] turned out to be 6.7 µM; in the assay with HCT-116 [2] it was 3.5 µM; in the assay on MDA-MB-231, 16 µM; on Histone deacetylase 1, 0.321 µM. In addition, the inhibition entry in assay [3] and in assay [4] was “Active” throughout.

Consider `CN1c2ccc(N)cc2C(=O)N2CCc3c([nH]c4ccc(O)cc34)C21` (configuration not stated), for which the IC50 was found to be 0.47 µM in assay [1], 0.43 µM in the assay with HCT-116 [2] and 0.49 µM with MDA-MB-231. Moreover, the inhibition entry in [3] and in assay [4] was “Active” in each case. The Activity came out at 11.09% in the assay with HCT-116 [5] and 16.39% in the assay on HCT-116 [6].

`CN1c2ccc(NCc3ccc(NC(=O)CCCCCCC(=O)NO)cc3)cc2C(=O)N2CCc3c([nH]c4ccc(O)cc34)C21` (configuration not stated): the IC50 in assay [1] was 13 µM; with HCT-116 [2], 2.1 µM; in the assay on MDA-MB-231, 14 µM; at Histone deacetylase 1, 0.03 µM. The inhibition result in assay [3] and in [4] was “Active” in each case.

For `COc1ccc2[nH]c3c(c2c1)CCN1C(=O)c2cc(NC(=O)CCCCCC(=O)NO)ccc2N(C)C31` (configuration not stated), the 50% inhibitory concentration (IC50) in assay [1] was 68 µM; in the assay on HCT-116 [2], 35 µM; in the assay with MDA-MB-231, 58 µM; on Histone deacetylase 1, over 10 µM. Besides, the inhibition entry in assay [3] was “inactive”. Further, the inhibition entry in assay [4] was “Active”.

`CN1c2ccc(NCc3ccc(-c4noc(CCCCC(=O)NO)n4)cc3)cc2C(=O)N2CCc3c([nH]c4ccc(O)cc34)C21` (configuration not stated): the half-maximal inhibitory concentration (IC50) in [1] is 8.2 µM; in the assay with HCT-116 [2], 3.7 µM; in the assay on MDA-MB-231 it was 5.9 µM; at Histone deacetylase 1 it was 0.19 µM. For the same molecule, the inhibition entry in assay [3] and in [4] was “Active” in each case.

On to `COc1ccc2[nH]c3c(c2c1)CCN1C(=O)c2cc(NC(=O)CCCCC(=O)NO)ccc2N(C)C31` (configuration not stated), for which the IC50 amounted to 62 µM in assay [1], 22 µM with HCT-116 [2], 36 µM with MDA-MB-231 and 0.275 µM on Histone deacetylase 1. The inhibition result in assay [3] was “inactive”. Moreover, the inhibition result in assay [4] is “Active”.

As for `CN1c2ccc(NCc3ccc(-c4nnc(CCCCCCC(=O)NO)o4)cc3)cc2C(=O)N2CCc3c([nH]c4ccc(O)cc34)C21` (configuration not stated), the IC50 in assay [1] turned out to be 6.1 µM; with HCT-116 [2] it was 9.7 µM; in the assay on MDA-MB-231, 5.7 µM; at Histone deacetylase 1, 0.089 µM. Besides, the inhibition entry in assay [3] and in assay [4] was “Active” throughout.

Regarding `COc1cc([C@@H]2c3cc4c(cc3[C@@H](O[C@@H]3O[C@@H]5CO[C@@H](C)O[C@H]5[C@H](O)[C@H]3O)[C@H]3COC(=O)[C@H]23)OCO4)cc(OC)c1O`, the inhibition entry in assay [4] is “Active”.

As for `CN1c2ccc(NCc3ccc(-c4nnc(CCCC(=O)NO)o4)cc3)cc2C(=O)N2CCc3c([nH]c4ccc(O)cc34)C21` (configuration not stated), the IC50 in assay [1] was over 168 µM; in the assay on HCT-116 [2], 11 µM; in the assay with MDA-MB-231, over 168 µM; at Histone deacetylase 1, over 10 µM. The inhibition entry in [3] and in assay [4] was “Active” in each case.

Take `CN1c2ccc(NCc3ccc(-c4nnc(CCCCC(=O)NO)o4)cc3)cc2C(=O)N2CCc3c([nH]c4ccc(O)cc34)C21` (configuration not stated): the IC50 in [1] came out at 26 µM; in the assay with HCT-116 [2], 4.9 µM; with MDA-MB-231 it was 30 µM; on Histone deacetylase 1 it was 0.093 µM. For the same molecule, the inhibition result in assay [3] and in [4] was “Active” throughout.

For the molecule `O=C(CCCCCCC(=O)Nc1ccccc1)NO` [VORINOSTAT], the Activity is on record as 19.2% in the assay with HCT-116 [7]; 6.34% in the assay with HCT-116 [8]; 1.76% with HCT-116 [9]; 11.37% with HCT-116 [10]; 35.44% in the assay on HCT-116 [11]; 15.64% with HCT-116 [12].
